We go through 13 compounds from ChEMBL document CHEMBL2010760, “New insights into the structure-cytotoxicity relationship of spirostan saponins and related glycosides” (Bioorg Med Chem, 2012).

pIC50: −log10 of the molar value. The source made the active and inactive calls. The rule behind the calls is not given here.

Assay [1] relates to HL-60. The assay can be described thus: Cytotoxicity against human HL60 cells assessed as cell viability after 72 hrs by MTT assay. It is filed as functional, cell-based. Conditions: HL-60, 72 h. In outline: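 HL-60 myeloid leukemia cells in RPMI 1640 with 10% heat-inactivated FBS, penicillin/streptomycin, 37 °C, 5% CO2. Exponentially growing cells (1 × 10⁴/well) exposed to 0.3–100 µM glycoside (100 mM DMSO stocks) for 72 h. MTT read at 570 nm. Survival taken as percent of control absorbance. IC50 from concentration–response curves fitted per experiment (DeLean equation). Triplicate determinations.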

For assay [2], the system named is HL-60. The assay can be described thus: Induction of apoptosis in human HL60 cells assessed as condensed chromatin at 10 uM after 24 hrs by Hoechst 33258 staining method. It is filed as functional, cell-based. The essentials:
(§1)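 Nuclear chromatin condensation and fragmentation in HL-60 cells scored by fluorescent microscopy after Hoechst 33258 staining. Treated cells compared with control cells.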

The test system of assay [3] is HL-60. Description: Induction of apoptosis in human HL60 cells assessed as caspase 9 activation measuring cleavage of tetrapeptide LEHD-pNA at 1 to 10 uM after 24 hrs. It is filed as functional, cell-based. The essentials:
(§2)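 HL-60 cells treated with increasing glycoside concentrations and harvested at 24 h. Lysates assayed colorimetrically with DEVD-pNA (caspase-3/7), IETD-pNA (caspase-8) and LEHD-pNA (caspase-9). Activity expressed as fold increase over control, mean ± SE. Two independent experiments, each in duplicate.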

Assay [4] has as its system HL-60. The assay can be described thus: Induction of apoptosis in human HL60 cells assessed as morphological changes at 10 uM after 24 hrs by phase contrast microscopy. It counts as functional, cell-based. The essentials:
(§3)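 HL-60 cells cultured in RPMI 1640/10% FBS at 37 °C, 5% CO2. Treated with 10 µM glycoside for 24 h. Representative fields examined by inverted phase contrast microscopy for morphology and growth.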

Assay [5] relates to HL-60. The assay can be described thus: Induction of apoptosis in human HL60 cells assessed as caspase 3/7 activation measuring cleavage of tetrapeptide DEVD-pNA at 1 to 10 uM after 24 hrs. It counts as functional, cell-based. The essentials:
as §2

Assay [6] has as its system HL-60. The assay can be described thus: Induction of apoptosis in human HL60 cells assessed as caspase 8 activation measuring cleavage of tetrapeptide IETD-pNA at 1 to 10 uM after 24 hrs. It counts as functional, cell-based. The essentials: as §2
Assay [7] concerns HL-60. Description: Induction of apoptosis in human HL60 cells assessed as increase in hypodiploid cells at sub-G1 fraction at 10 uM after 24 hrs by propidium iodide based flow cytometry relative to control. It counts as functional. In outline:
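HL-60 cells incubated with 10 µM glycoside for 24 h, labelled with propidium iodide and analysed by flow cytometry. Hypodiploid (sub-G1) fraction compared with control cells.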

For assay [8], the system named is HL-60. The assay can be described thus: Growth inhibition in human HL60 cells at 10 uM after 24 hrs by phase contrast microscopy. It is filed as functional, cell-based. The essentials:
as §3

In assay [9] the test system is HL-60. Description: Induction of apoptosis in human HL60 cells assessed as fragmented chromatin at 10 uM after 24 hrs by Hoechst 33258 staining method. It counts as functional, cell-based. In outline:
as §1

For the compound `C[C@@H]1CC[C@@]2(OC1)O[C@H]1C[C@H]3[C@@H]4CC(=O)[C@@]5(O)C[C@@H](O[C@@H]6O[C@@H]7CO[C@@H](c8ccccc8)O[C@H]7[C@H](OC(=O)C(C)(C)C)[C@H]6O)CC[C@]5(C)[C@H]4CC[C@]3(C)[C@H]1[C@@H]2C`, the pIC50 (commonly the IC50 on a negative log10 scale, so that one unit is a factor of ten) in the assay with HL-60 [1] is 5.48.
On the same count and under the same terms, the result for `C[C@@H]1CC[C@@]2(OC1)O[C@H]1C[C@H]3[C@@H]4CC[C@H]5C[C@@H](O[C@@H]6O[C@H](CO)[C@@H](O)[C@H](O)[C@H]6O[C@@H]6O[C@@H](C)[C@H](O)[C@@H](O)[C@H]6O)CC[C@]5(C)[C@H]4CC(=O)[C@]3(C)[C@H]1[C@@H]2C` reads under 4.00.
On the same count and under the same terms, the value for `C[C@@H]1CC[C@@]2(OC1)O[C@H]1C[C@H]3[C@@H]4CC(=O)[C@@]5(O)C[C@@H](O[C@@H]6O[C@H](CO)[C@@H](O)[C@H](O)[C@H]6O)CC[C@]5(C)[C@H]4CC[C@]3(C)[C@H]1[C@@H]2C` was under 4.00; that for `C[C@@H]1CC[C@@]2(OC1)O[C@H]1C[C@H]3[C@@H]4CC(=O)[C@@]5(O)C[C@@H](O[C@@H]6O[C@H](CO)[C@@H](O[C@@H]7O[C@@H](C)[C@H](O)[C@@H](O)[C@H]7O)[C@H](O)[C@H]6O[C@@H]6O[C@@H](C)[C@H](O)[C@@H](O)[C@H]6O)CC[C@]5(C)[C@H]4CC[C@]3(C)[C@H]1[C@@H]2C` was under 4.00.
Turning to `C[C@@H]1CC[C@@]2(OC1)O[C@H]1C[C@H]3[C@@H]4CC[C@H]5C[C@@H](O[C@@H]6O[C@H](COC(=O)C(C)(C)C)[C@@H](O)[C@H](OC(=O)C(C)(C)C)[C@H]6O)CC[C@]5(C)[C@H]4CC(=O)[C@]3(C)[C@H]1[C@@H]2C`, the pIC50 with HL-60 [1] was 4.92.
Same read-out and setting: the result for `C[C@@H]1CC[C@@]2(OC1)O[C@H]1C[C@H]3[C@@H]4CC(=O)[C@@]5(O)C[C@@H](O[C@@H]6O[C@H](CO)[C@@H](O)[C@H](O)[C@H]6O[C@@H]6O[C@@H](C)[C@H](O)[C@@H](O)[C@H]6O)CC[C@]5(C)[C@H]4CC[C@]3(C)[C@H]1[C@@H]2C` reads 4.06.
As for `C[C@@H]1CC[C@@]2(OC1)O[C@H]1C[C@H]3[C@@H]4CC=C5C[C@@H](O[C@@H]6O[C@H](CO)[C@@H](O[C@@H]7O[C@@H](C)[C@H](O)[C@@H](O)[C@H]7O)[C@H](O)[C@H]6O[C@@H]6O[C@@H](C)[C@H](O)[C@@H](O)[C@H]6O)CC[C@]5(C)[C@H]4CC[C@]3(C)[C@H]1[C@@H]2C` [DIOSCIN], in the assay on HL-60 [1], the pIC50 is 5.42.
In the case of `C[C@@H]1CC[C@@]2(OC1)O[C@H]1C[C@H]3[C@@H]4CC(=O)[C@@]5(O)C[C@@H](O[C@@H]6O[C@H](CO[C@@H]7O[C@@H](C)[C@H](O)[C@@H](O)[C@H]7O)[C@@H](O[C@@H]7O[C@@H](C)[C@H](O)[C@@H](O)[C@H]7O)[C@H](O)[C@H]6O)CC[C@]5(C)[C@H]4CC[C@]3(C)[C@H]1[C@@H]2C`, in the assay with HL-60 [1], the pIC50 was under 4.00.
Regarding `C[C@@H]1CC[C@@]2(OC1)O[C@H]1C[C@H]3[C@@H]4CC[C@H]5C[C@@H](O[C@@H]6O[C@H](CO[C@@H]7O[C@@H](C)[C@H](O)[C@@H](O)[C@H]7O)[C@@H](O[C@@H]7O[C@@H](C)[C@H](O)[C@@H](O)[C@H]7O)[C@H](O)[C@H]6O)CC[C@]5(C)[C@H]4CC(=O)[C@]3(C)[C@H]1[C@@H]2C`, the pIC50 in the assay on HL-60 [1] was under 4.00.
Same read-out and setting: the result for `C[C@@H]1CC[C@@]2(OC1)O[C@H]1C[C@H]3[C@@H]4CC[C@H]5C[C@@H](O[C@@H]6O[C@H](CO)[C@@H](O)[C@H](O)[C@H]6O)CC[C@]5(C)[C@H]4CC(=O)[C@]3(C)[C@H]1[C@@H]2C` reads under 4.00; that for `C[C@@H]1CC[C@@]2(OC1)O[C@H]1C[C@H]3[C@@H]4CC[C@H]5C[C@@H](O[C@@H]6O[C@H](CO)[C@@H](O[C@@H]7O[C@@H](C)[C@H](O)[C@@H](O)[C@H]7O)[C@H](O)[C@H]6O[C@@H]6O[C@@H](C)[C@H](O)[C@@H](O)[C@H]6O)CC[C@]5(C)[C@H]4CC(=O)[C@]3(C)[C@H]1[C@@H]2C`, 5.37.
Take `C[C@@H]1CC[C@@]2(OC1)O[C@H]1C[C@H]3[C@@H]4CC(=O)[C@@]5(O)C[C@@H](O[C@@H]6O[C@H](COC(=O)C(C)(C)C)[C@@H](O)[C@H](OC(=O)C(C)(C)C)[C@H]6O)CC[C@]5(C)[C@H]4CC[C@]3(C)[C@H]1[C@@H]2C`: the result with HL-60 [2], in the assay with HL-60 [3], in the assay on HL-60 [4], with HL-60 [5], in the assay on HL-60 [6] and with HL-60 [9] was Active. Also, in the assay on HL-60 [7], the “fold change (FC)” value was 7. In the assay with HL-60 [8], the “growth inhibition (GI)” value is “Active”. Moreover, the pIC50 with HL-60 [1] is 5.68.
As for `C[C@@H]1CC[C@@]2(OC1)O[C@H]1C[C@H]3[C@@H]4CC[C@H]5C[C@@H](O[C@@H]6O[C@@H]7CO[C@@H](c8ccccc8)O[C@H]7[C@H](OC(=O)C(C)(C)C)[C@H]6O)CC[C@]5(C)[C@H]4CC(=O)[C@]3(C)[C@H]1[C@@H]2C`, in the assay with HL-60 [1], the pIC50 was 4.35.
